A short description of this data set: Toxicity liver stage against HepG2, at 10uM. Conditions: human, HepG2-A16-CD81EGFP cells; read-out: INHIBITION
The arrangement: test concentration 10 uM, cell line HepG2-A16-CD81EGFP. The data set is classed as cell-based. In a few lines:
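Uninfected HepG2-A16-CD81EGFP cells, 3 × 10^3 per well, 1536-well, plated on prespotted compound at 10 μM final, parasite-free screening media added to match infected plates; puromycin 10 μM positive, DMSO 0.5% negative; run in parallel with 48 h PbLuc assay at 37 °C, 5% CO2; viability by CellTiter-Glo luminescence, normalized to controls.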
Regarding `c1ccc2c(Cc3nnc([C@H]4CCN(C5CCC5)C4)o3)c[nH]c2c1`, the cytotoxicity at 10 µM was -0.0653%. `Cn1ccc2cc(C(=O)N3CC[C@@]4(O)CCCC[C@H]4C3)ccc21`: the cytotoxicity at 10 µM was -46.8%. Turning to `CC(=O)Nc1ccc(SCC(=O)NCC2CCCO2)nn1` (stereo unspecified), the cytotoxicity at 10 µM is -16.7%. As to `CC(=O)N1CCC2(CCCN(C(=O)CCN3CCCCC3)C2)C1` (stereo unspecified), the cytotoxicity at 10 µM turned out to be 0.906%. Take `Cc1cccc(N2CC3(CCN(S(=O)(=O)c4cccs4)C3)CC2=O)c1` (stereo unspecified): the cytotoxicity at 10 µM is -1.21%. Regarding `Cc1cccc(CN2C[C@@H]3CN(C(=O)c4conc4C)C[C@@H]3C2=O)c1`, the cytotoxicity at 10 µM came out at 2.66%. For the compound `CCc1c(C(=O)O)nnn1-c1cc(C)cc(C)c1`, the cytotoxicity at 10 µM is -6.69%. Take `O=C(NCCN1CCOCC1)c1cc(-c2ccc3c(c2)CCO3)n[nH]1`: the cytotoxicity at 10 µM is -2.95%. `O=C(c1cnn2c1OCCC2)N1CCN(C/C=C/c2ccccc2)CC1`: the cytotoxicity at 10 µM was 9.28%. In the case of `O=C(CC1CCCC1)NCCn1ccc(-c2ccccn2)n1`, the cytotoxicity at 10 µM was 5.5%. With `O=C(c1cccs1)N1C[C@H]2CC[C@@]3(N=C(c4ccccc4)NC3=O)[C@H]2C1`, the cytotoxicity at 10 µM is -9.84%. With `Cc1ccccc1CN1CCN(c2ncnc3c2NC(=O)CN3)CC1`, the cytotoxicity at 10 µM amounted to 6.78%.

Turning to `Cc1cccc(NC(=O)CN2C(=O)CC(C)(C)c3ccccc32)n1`, the cytotoxicity at 10 µM is 2.2%. Take `CCC(=O)N1CCCCC1c1nc(CN(C)C(C)=O)cc(N(C)C)n1` (stereo unspecified): the cytotoxicity at 10 µM was -3.17%. As for `Cc1nc(N)cc(C2CCN2CCC(N)=O)n1` (stereo unspecified), the cytotoxicity at 10 µM is -1.21%. With `Cc1ccnn1CCC(=O)N1CCCC[C@]2(C)NC(=O)CCC[C@H]12`, the cytotoxicity at 10 µM was -0.822%. As for `COCC(=O)N1C[C@@H](c2cccc(OC)c2)[C@@]2(CCCCC(=O)N2)C1`, the cytotoxicity at 10 µM was determined as 1.62%. With `Nc1ccc(CC2CCCN(Cc3c[nH]cn3)C2)nn1` (stereo unspecified), the cytotoxicity at 10 µM was -0.701%. In the case of `COCCC(=O)N1CCC(c2cncc(Oc3cccnc3)n2)CC1`, the cytotoxicity at 10 µM is -9.55%. On to `CCC(=O)N1CCCC1c1csc(Nc2cnccn2)n1` (stereo unspecified), for which the cytotoxicity at 10 µM was -2.8%. Regarding `O=C(O)c1cnc(OCC2CC2)c(Br)c1`, the cytotoxicity at 10 µM was 9.38%. `O=C(C1CCCS1)N1CCOc2cccc(F)c21` (stereo unspecified): the cytotoxicity at 10 µM was -6.54%. On to `CC(C)(NC(=O)c1scnc1Cl)c1ccccc1`, for which the cytotoxicity at 10 µM was -10.9%. Consider `COc1ccc(C)cc1CN(CC(N)=O)C(C)C`, for which the cytotoxicity at 10 µM is -0.846%. Under `COC1CCN(CCNC(=O)NC(C)c2ccc(F)c(F)c2)CC1` (stereo unspecified) stands 9.88%; under `CC(=O)N1CCN(CCNc2snc(Cl)c2C#N)CC1`, 5.69%; under `CN(Cc1cnn(C)c1)S(=O)(=O)N1CCCCCC1`, -1.43%. With `CC(C)(O)CNC(=O)NCc1nccn1CCc1ccccc1`, the cytotoxicity at 10 µM is 3.04%. On to `CN(C(=O)NCc1nccn1CCc1ccccc1)C1CCC1`, for which the cytotoxicity at 10 µM was found to be 1.96%.

`CC(C)C(C)NC(=O)Nc1ccc(CS(=O)(=O)C(C)C)cc1` (stereo unspecified): the cytotoxicity at 10 µM was -1.28%.

On to `O=C(C1CCCC1)N1CCCC1c1nnc2n1CCCCC2` (stereo unspecified), for which the cytotoxicity at 10 µM is -2.58%.

With `CC(C)C(NC(=O)c1ccccc1F)C(=O)N1CCC2(CC1)OCCO2` (stereo unspecified), the cytotoxicity at 10 µM was determined as 7.04%. `O=C(Nc1cccn(Cc2ccccc2)c1=O)c1ccncc1F`: the cytotoxicity at 10 µM was determined as 14.8%. `Cc1cc(CNC2(c3ccccc3F)CC2)no1`: the cytotoxicity at 10 µM is 5.71%. Under `CCC(=O)NCc1cc(Br)c(OC)c(OC)c1` stands -0.0582%. Under `Cc1cc(=O)n2ncnc2n1CC(O)c1cc(F)ccc1F` (stereo unspecified) stands 1.7%; under `Cc1[nH]ccc1C(=O)Nc1cccc(CN2CCC(O)CC2)c1`, 0.149%; under `COc1ccc(C2CCCN2S(=O)(=O)N(C)CC(C)C)cc1` (stereo unspecified), -6.72%. With `CN(C)C(=O)C1CCCN1CCCNC(=O)c1ccccc1F` (stereo unspecified), the cytotoxicity at 10 µM is -20.2%. For `CSCC(CCO)NC(=O)Nc1cccc(Br)c1` (stereo unspecified), the cytotoxicity at 10 µM is -7.69%.

For the compound `CSCC(CCO)NC(=O)Nc1cc(Br)ccc1C` (stereo unspecified), the cytotoxicity at 10 µM is -11.1%. Under `CS(=O)(=O)NCc1cc(-c2cc(F)cc(F)c2)nc(N2CCOCC2)n1` stands -9.24%; under `CCCc1ccc(CN2CCN(C(=O)N(C)C)[C@@H]3CS(=O)(=O)C[C@@H]32)o1`, 8.69%; under `Cc1nn2cc(CNc3nccc(CCC(F)(F)F)n3)nc2s1`, -8.27%.

On to `O=C(CCN1CCCO1)N1CCCC(CO)(CCCc2ccccc2)C1` (stereo unspecified), for which the cytotoxicity at 10 µM was found to be 2.76%.

`CCCc1ccc(CN2CCN(c3ncccn3)[C@@H]3CS(=O)(=O)C[C@@H]32)o1`: the cytotoxicity at 10 µM turned out to be 1.66%.

`Cc1c[nH]c(C(=O)N2CCCC2c2ccc(C(=O)N3CCSCC3)s2)n1` (stereo unspecified): the cytotoxicity at 10 µM came out at 2.73%.

As to `CC(C)c1noc(CN(C)C(=O)C2COc3ccccc3C2)n1` (stereo unspecified), the cytotoxicity at 10 µM came out at 2.77%. Consider `COc1cccc(-c2n[nH]c3c2CN(C(=O)c2ccncc2)CC3)c1`, for which the cytotoxicity at 10 µM is -5.55%.

Regarding `O=C(O)c1cc(-c2cn[nH]c2)cc(S(=O)(=O)N2CCSCC2)c1`, the cytotoxicity at 10 µM was -8.26%. As for `COc1ccccc1CN(C)C(=O)c1cc(CN2CCC(O)CC2)on1`, the cytotoxicity at 10 µM was -26.7%.

For `CN1CCCN(C[C@@H]2CN(C(=O)CCC3CCCC3)C[C@@H]2CO)CC1`, the cytotoxicity at 10 µM is -20.6%. Under `CCN1CCn2nc(CCC(=O)N3CCCC3)cc2C1` stands 0.685%; under `Cn1cc(CN2CC[C@@H]3[C@@H](CCC(=O)N3CCc3c[nH]cn3)C2)cn1`, -9.73%; under `CCc1nc(C)cn1C(=O)Nc1ccc(C)cc1`, -1.64%. Regarding `Cn1c(=O)c2cc(C(=O)NCc3ccncc3)ccc2n(C)c1=O`, the cytotoxicity at 10 µM was -11.1%. As to `CCCNC(=O)NC(=O)CNC(C)(C)c1ccc2c(c1)OCCO2`, the cytotoxicity at 10 µM was -14.7%. In the case of `CC(C)n1cc(CN2CCCN(C(=O)CC3CCCO3)CC2)cn1` (stereo unspecified), the cytotoxicity at 10 µM was -12.4%. Consider `CN(C)c1cc(C(=O)N2CCCC2)ccn1`, for which the cytotoxicity at 10 µM was -4.1%. In the case of `CN(Cc1ccncc1)C(=O)NCc1nnc2n1CCCCC2`, the cytotoxicity at 10 µM is -26%.

As for `CC(C)Oc1ccc(CNC(=O)CC(F)(F)F)cc1F`, the cytotoxicity at 10 µM was -1.08%. Take `CC(C)OCCCNC(=O)c1ccc(-c2ccco2)[nH]c1=O`: the cytotoxicity at 10 µM is -4.45%. As to `c1cc(CN2CCCC3(COCCN(Cc4c[nH]nn4)C3)C2)cs1` (stereo unspecified), the cytotoxicity at 10 µM is 8.59%.

Regarding `Cn1cccc1C(=O)NCc1cn2c(n1)CN(CC1CCOCC1)CC2`, the cytotoxicity at 10 µM is 8.33%. As to `Fc1cccc(-c2c[nH]c(C3CCCN3)n2)c1` (stereo unspecified), the cytotoxicity at 10 µM is -5.93%.

`CC(=O)N1CCC2(CC1)C(=O)N(CC1CCN(C)CC1)c1ccccc12`: the cytotoxicity at 10 µM was determined as 1.73%.

On to `CNC(=O)CN1CCc2c(CNc3nccs3)n[nH]c2C1`, for which the cytotoxicity at 10 µM was 3.25%. `O=C(NCc1cccs1)[C@H]1CC[C@@H]2[C@@H](CCN2C2CCC2)O1`: the cytotoxicity at 10 µM was -6.34%.

Consider `Cn1ccnc1CN1CCC2(CC1)CN(c1ccccc1)C(=O)CO2`, for which the cytotoxicity at 10 µM was -0.414%.

Take `CCN1CCC2(CC1)CC(NCc1cccc(C)n1)c1ccccc1O2` (stereo unspecified): the cytotoxicity at 10 µM is -1.46%. Under `CN(C)C(c1ccccn1)C1CCC(CNC(=O)CC2CCCC2)CC1` (stereo unspecified) stands 9.43%.
